# rRNA inh HTS = inhibitors of bacterial rRNA selective over humanized ribosomes. E. coli WT GFP vs humanized-ribosome RFP mutants, fluorescence, 24 h; stronger effect = lower value; DMSO median 0, no signal -100. GFP signal change (wild-type ribosome), % (concentration not given with the values). 350,000 compounds, 1.6% hits. AID 720706;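 active = significant combined selectivity score with lowered wild-type GFP, culture density cut under 30%, mutant RFP and density less affected; inactive = any of these conditions unmet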
# ERAP1 inh = ERAP1 (human) enzyme inhibition; Q9NZ08; recombinant ERAP1, Leu-AMC fluorescence, 60 min; inhibition, % at 10.7 µM; 340,000 compounds, 0.15% hits; AID 652197;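 active = mean replicate inhibition of at least 30%, or all replicates individually reaching that 30% level; inactive = mean below 30% and not every replicate reaching it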;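 also: 0% = neutral control wells and 100% = L-leucinethiol positive control wells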
# S100A4 MyoIIA = S100A4-myosin IIA interaction inhibition; S100A4/TAMRA-MyoIIA peptide fluorescence polarization; P26447; inhibition, % at 10.7 µM; 360,000 compounds, 0.14% hits; AID 652163;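 active = mean inhibition of at least 70% across replicates, with every replicate also reaching that level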
# Target sequence (P26447 whole entry, looked up): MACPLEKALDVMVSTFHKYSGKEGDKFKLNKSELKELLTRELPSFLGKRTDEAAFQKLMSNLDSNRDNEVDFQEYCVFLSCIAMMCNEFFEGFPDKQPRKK
#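 Assay system: human S100A4 monomer with TAMRA-labelled myosin IIA peptide / Buffer or medium: Calcium-containing HEPES buffer, pH 7.2 / Reagent: TAMRA-labelled myosin IIA heavy-chain peptide probe, 5 nM / Compound: one dose per compound / Timing: polarization read 5 min after assay mix addition, stable 5–60 min / Benchmarks: neutral control DMSO, positive control TFP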
# SIRT5 inh = inhibitors of human sirtuin-5 desuccinylase; Q9NXA8; Purified SirT5, succinyl-peptide AMC, trypsin-coupled fluorescence; inhibition, % at 15 µM; 330,000 compounds, 1.1% hits; AID 652115; in the data active = inhibition above about 15%
# Target sequence (Q9NXA8 whole entry, looked up): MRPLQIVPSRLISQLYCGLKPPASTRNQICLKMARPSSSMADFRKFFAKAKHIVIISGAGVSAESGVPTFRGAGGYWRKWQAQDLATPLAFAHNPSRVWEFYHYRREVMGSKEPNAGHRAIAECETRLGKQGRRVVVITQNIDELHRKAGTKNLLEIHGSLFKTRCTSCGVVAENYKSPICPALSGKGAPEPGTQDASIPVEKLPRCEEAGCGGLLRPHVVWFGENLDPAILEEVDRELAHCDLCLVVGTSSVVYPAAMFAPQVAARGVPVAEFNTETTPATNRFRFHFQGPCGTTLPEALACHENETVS
# CFTR F508del cor = correctors of CFTR F508del function in bronchial epithelial cells; CFBE cells, YFP halide quenching; stimulated with forskolin plus potentiator P3; % fluorescence drop versus neutral controls; 350,000 compounds, 0.36% hits; AID 720511; activity (quench increase), % at 7.58 µM;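 active = mean added fluorescence quench of at least 8% versus neutral control, with both replicates also reaching 8%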;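 also: cells transiently co-express mutant CFTR-F508del with the halide-sensitive YFP; corrector assay measuring rescue of mutant channel to the surface after 24 h compound exposure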
# * marks the source's active call; other numbers are inactive results; . = not tested or not shown; + = active, no number. Shown are actives, neighbours in structure and some others; about 3.1% of the full set was active somewhere.
SMILES,rRNA inh HTS,ERAP1 inh,S100A4 MyoIIA,SIRT5 inh,CFTR F508del cor
COc1ccccc1-c1ccc2c(c1)O[C@@H](CN(C)S(=O)(=O)c1ccccc1)[C@H](C)CN([C@@H](C)CO)S2(=O)=O,-1,-2,3,20*,1
Cc1ccc(S(=O)(=O)/N=C(/Nc2ccc(F)cc2F)c2ccccc2)cc1,-5,0,-5,3,4
COc1cc(/C=C/C(=O)O)cc(S(=O)(=O)Nc2ccc3cn[nH]c3c2)c1OC,14,0,-1,3,8.8*
COc1cccc(CN2CCC(C(=O)N3CCN(Cc4ccc5c(c4)OCO5)CC3)CC2)c1,11,-9,1,17*,2
c1ccc(CSc2nccc(-c3ccco3)n2)cc1,-36*,1,-3,1,-2
COc1ccc(C#Cc2ccc([C@H]3[C@H]4CN(C(=O)Nc5ccccc5F)CCCCN4[C@H]3CO)cc2)cc1,-2,-4,0,6,2
CO[C@H](CN(C)S(=O)(=O)c1cccc(Cl)c1)[C@@H](C)CN([C@@H](C)CO)S(=O)(=O)c1cccc(Cl)c1,-4,1,-4,1,1
CC(=O)c1cccc(CN2CCN(CC=C(C)C)C(CCO)C2)c1 (stereo unspecified),6,4,5,17*,2
N=C1/C(=C/c2ccc(Br)o2)C(=O)N=C2SC(CC(=O)N3CCCC3)=NN12,5,2,-10,26*,-1
O=C(N[C@H]1CC[C@@H](CCn2cc(Cc3ccccc3)nn2)O[C@@H]1CO)c1cnccn1,3,1,0,-5,-1
Cc1nc(S/C(=C/c2ccc(-c3ccc(C(=O)O)cc3)o2)C(=O)O)n[nH]1,5,.,20,37*,2
C[C@H]1CN([C@@H](C)CO)S(=O)(=O)c2ccc(C#Cc3ccc(F)cc3)cc2O[C@H]1CN(C)S(=O)(=O)c1ccc(F)cc1,-3,0,-31,29*,3
Cc1noc(C)c1NC(=O)N(C)C[C@@H]1Oc2ccc(NC(=O)NC(C)C)cc2CC(=O)N([C@@H](C)CO)C[C@H]1C,3,3,-12,-1,1
C[C@H]1CN([C@@H](C)CO)C(=O)Cc2cc(NC(=O)Cc3ccccc3)ccc2O[C@H]1CN(C)Cc1ccc(Oc2ccccc2)cc1,-2,4,2,17*,2
CN(C)C(=O)C[C@@H]1CC[C@@H]2[C@@H](COc3ccc(NC(=O)Nc4cccc(Cl)c4)cc3C(=O)N2C)O1,-2,1,0,-2,0
CC1C(=O)OC(c2ccc(Br)cc2)C(C)(C)C1=O (stereo unspecified),-43*,4,3,-3,-7
CCS(=O)(=O)N1CC2(C1)[C@H](c1ccccc1)[C@H](CO)N2C(=O)C1CCCC1,-1,0,1,0,-3
CC(=O)Oc1c(C)cc(Cl)cc1C(=O)Nc1ccc([N+](=O)[O-])cc1Cl,-30,5,-2,-5,13*
O=C(Nc1ccc(Cl)cc1)N1C[C@H]2[C@@H](c3ccccc31)[C@@H](CO)N2CC1CCCCC1,-35,-1,4,0,2
COc1cc(/C=C(\C#N)C(=O)NCCc2ccccc2)cc(OC)c1O,-31*,.,1,.,3
CO[C@@H]1CN(C)C(=O)c2ccc(NS(C)(=O)=O)cc2OC[C@H](C)N(C(=O)C2CCCCC2)C[C@@H]1C,-1,1,-13,3,3
Cc1nn(C)cc1-c1n[nH]c(=S)n1-c1ccc(Cl)cc1,9,2,-2,-2,1
CN(c1ccccc1)S(=O)(=O)c1ccc(Cl)c(C(=O)NC2=NCCS2)c1,-18,2,1,2,-4
Cc1ccc(SCc2noc(C(=O)NCC3CCCO3)c2C(=O)O)cc1C (stereo unspecified),-24*,0,0,-2,1
Cc1cc(C)c2sc(N(CCN(C)C)C(=O)c3c(F)cccc3F)nc2c1,-37*,-7,-5,-4,1
SMILES,rRNA inh HTS,ERAP1 inh,S100A4 MyoIIA,SIRT5 inh,CFTR F508del cor
CS(=O)(=O)Nc1cccc(-c2cn3c(n2)SCC3)c1,3,26,-1,1,-1
CNC(=O)C[C@@H]1CC[C@@H]2[C@@H](COc3ccc(NC(=O)c4ccc(C(F)(F)F)cc4)cc3C(=O)N2C)O1,-3,.,.,.,3
O=C(NCc1ccccc1)c1nc2ccccc2s1,-30*,-4,2,-3,-2
CCOC(=O)c1ccc2[nH]c3c(c2c1)CCCC3O (stereo unspecified),-32*,0,-1,-3,-3
COc1ccc(NC(=O)N(C)C[C@@H]2Oc3ccc(NS(=O)(=O)c4ccc(C)cc4)cc3C(=O)N([C@@H](C)CO)C[C@H]2C)cc1,2,.,.,.,-2
COc1ccccc1-c1ccc2c(c1)O[C@@H](CN(C)S(=O)(=O)c1ccccc1)[C@@H](C)CN([C@H](C)CO)S2(=O)=O,-4,0,-1,4,-3
COc1ccccc1C(=O)N1CC(=O)Nc2ccc(C)cc2C1c1ccc(F)cc1 (stereo unspecified),0,2,0,-1,1
COc1ccc(Oc2cccc(Cl)c2CNC(=O)CCC(=O)O)cc1,-10,-1,3,-4,0
O=C(O)c1cc(N/N=C/c2ccc(N3CCOCC3)s2)ccc1Cl,13,14,-7,36*,1
COc1cccc2c1C(=O)c1c(O)c3c(c(O)c1C2=O)C[C@](O)(C(C)=O)C[C@H]3O[C@@H]1C[C@@H](N)[C@@H](O)[C@@H](C)O1,.,19,+,-2,31*
COc1ccc(NC(=O)Nc2ccc3c(c2)CC(=O)N([C@@H](C)CO)C[C@@H](C)[C@@H](CN(C)S(C)(=O)=O)O3)cc1,7,-2,0,-1,0
Cc1cc(C2(c3ccc(O)c(C)c3)C(=O)N(C)c3ccc(Br)cc32)ccc1O,-40*,-2,1,3,.
COc1cc(OC)c2c(-c3cccc(-c4ccc(O)cc4)c3)cc(=O)oc2c1,-24*,.,-1,0,0
COc1ccc(-c2csc(NC(=O)CS(=O)(=O)c3ccccc3)n2)cc1OC,-48,-4,-30,3,3
O=C(CCc1c[nH]c2ccccc12)Nc1ccc(Nc2cccnc2)cc1,-30*,3,-13,-2,0
CCOC(=O)c1sc2nc(C)nc(N3CCCCC3C)c2c1C (stereo unspecified),-26*,-2,-4,2,-1
O=C(CN1C(=O)NC2(CCc3ccccc32)C1=O)c1ccc(Br)s1 (stereo unspecified),-30*,-5,1,1,2
COC(=O)c1ccc2nc(-c3ccc(C)cc3)c(Cc3ccc(C)cc3)n2c1,-2,0,-2,-3,-1

# Assay outcomes (PubChem)
